Test results reported in ChEMBL document CHEMBL1128448, “Synthesis and antifungal activity of new azole derivatives containing an N-acylmorpholine ring” (1995).
Values after ≈ are worked out from the molar mass of the structure shown.

How the values were obtained:
Assay type in all cases: functional
[1] = test system: Mus sp.; assay: In vivo evaluation of % survival rate after peroral administration on 9th day at dose 1 mg/kg; details: route oral, 1 mg/kg
[2] = test system: Kluyveromyces marxianus; assay: In vitro evaluation of minimum inhibitory concentration against Candida pseudotropicalis 13
In short: (§1)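 Stocks are 800 μg/mL in 50% ethanol. Each plate gets 10 μL of inoculum at 10^5 cfu/mL. Incubation at 25 °C, 48 h for yeasts and 120 h for dermatophytes and molds. Organisms are ATCC strains or clinical isolates.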

[3] = test system: Mus sp.; assay: In vivo evaluation of % survival rate after peroral administration on 9th day at dose 2.5 mg/kg; details: Mus sp., po
[4] = test system: Candida albicans; assay: In vitro Evaluation of minimum inhibitory concentration against Candida albicans 76; in short: as §1
[5] = test system: Mus sp.; assay: In vivo evaluation of % survival rate after peroral administration on 7th day at dose 1 mg/kg; details: route oral, 1 mg/kg
[6] = test system: Mus sp.; assay: In vivo evaluation of % survival rate after peroral administration on 5th day at dose 1 mg/kg; details: route oral, 1 mg/kg
[7] = test system: Candida albicans; assay: […] Evaluation of minimum inhibitory concentration against Candida albicans 60; in short: as §1
[8] = test system: Aspergillus flavus; assay: In vivo Evaluation of minimum inhibitory concentration against Aspergillus flavus 19; details: in the assay text read “In vitro” for “In vivo”; in short: as §1
[9] = test system: Candida albicans; assay: […] Evaluation of minimum inhibitory concentration against Candida albicans 406; in short: as §1
[10] = test system: Meyerozyma guilliermondii; assay: In vitro Evaluation of minimum inhibitory concentration against Candida guilliermondii 26; in short: as §1
[11] = test system: Mus sp.; assay: In vivo evaluation of % survival rate after peroral administration on 5th day at dose 2.5 mg/kg; details: Mus sp., po
[12] = test system: Mus sp.; assay: In vivo evaluation of % survival rate after peroral administration on 3rd day at dose 2.5 mg/kg; details: Mus sp., po
[13] = test system: Candida tropicalis; assay: In vitro evaluation of minimum inhibitory concentration against Candida tropicalis 2.11; in short: as §1
[14] = test system: Mus sp.; assay: In vivo evaluation of % survival rate after peroral administration on 7th day at dose 2.5 mg/kg; details: Mus sp., po
[15] = test system: Candida parapsilosis; assay: In vitro evaluation of minimum inhibitory concentration against Candida parapsilosis 61; in short: as §1
[16] = test system: Rhodotorula mucilaginosa; assay: In vitro evaluation of minimum inhibitory concentration against Rhodotorula rubra 16; in short: as §1

Structure (SMILES): C[C@H]1N(C(=O)c2ccc(C(F)(F)F)cc2)CC(=O)O[C@@]1(Cn1cncn1)c1ccc(Cl)cc1Cl (racemic)
- Survival [1]: 45%
- MIC [2]: 20 µg/mL (≈ 39 µM)
- survival at 2.5 mg/kg [3]: 100%
- MIC [4]: 20 µg/mL (≈ 39 µM)
- Survival [5]: 55%
- Survival [6]: 80%
- MIC [7]: 10 µg/mL (≈ 19.5 µM)
- MIC [8]: > 80 µg/mL
- MIC [9]: 5 µg/mL (≈ 9.74 µM)
- MIC [10]: 80 µg/mL (≈ 156 µM)
- survival at 2.5 mg/kg [11]: 100%
- survival at 2.5 mg/kg [12]: 100%
- MIC [13]: 80 µg/mL (≈ 156 µM)
- survival at 2.5 mg/kg [14]: 100%
- MIC [15]: 40 µg/mL (≈ 77.9 µM)
- MIC [16]: 80 µg/mL (≈ 156 µM)
